Data taken from ChEMBL document CHEMBL4257452, “A mini-library system to investigate non-essential residues of lipid-phosphatidylserine (PS) binding peptide-peptoid hybrid PPS1” (Medchemcomm, 2017).
Calls of active or inactive are those of the source. No cut-off for these calls is given here. Starred links: 1 amine or outer side, 2 acyl side, 3 side chain; linkers in the order of their positions; H or OH if unused. Positions of bridges follow the written chain, without caps; N, C: chain ends. Non-standard residues stand in square brackets, D forms with d. Residues, ends and D or L forms follow the SMILES beside them. Chains are numbered I, II in the order given. Gly(N-piperonyl) = O=C(O)CNCc1ccc2c(c1)OCO2; X5 = O=C(CN(c1ccc2c(c1)OCCO2)[*:1])[*:2]; N(4-MeOBn)Gly = COc1ccc(CNCC(=O)O)cc1; X1 = COc1cccc(CN(CC(=O)[*:2])[*:1])c1; X2 = CC(CN(CC(=O)[*:2])[*:1])c1ccccc1; N((CH2)3OiPr)Gly = CC(C)OCCCNCC(=O)O; X3 = CC(c1ccccc1)N(CC(=O)[*:2])[*:1]; Nrpe = C[C@@H](NCC(=O)O)c1ccccc1; NAllylGly = C=CCNCC(=O)O; Nlys = NCCCCNCC(=O)O; Nme = COCCNCC(=O)O

Assays:
HCC4017 [1] = assay: Cytotoxicity against human HCC4017 cells assessed as reduction in cell viability at 20 uM after 24 hrs by MTS assay; format: functional, cell-based
Outline: (§1)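 HCC4017 cells (RPMI, 5% FBS) and HBEC-3KT normal lung cells (KSFM with recombinant human EGF and bovine pituitary extract) were plated at 10 000 cells/well in triplicate and left to adhere overnight. They were exposed to 1 or 20 μM compound for 24 h. MTS reagent was then added for 2 h and absorbance read at 490 nm. Viability is % of untreated control wells.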

HCC4017 [2] = assay: Cytotoxicity against human HCC4017 cells assessed as reduction in cell viability after 24 hrs by MTS assay; format: functional, cell-based; conditions: HCC4017, 24 h
Outline: (§2)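 HCC4017 lung cancer cells (RPMI, 5% FBS) were seeded at 10 000 cells/well in triplicate and adhered overnight. Purified compounds were given as a concentration gradient for 24 h. MTS reagent was added for 2 h and absorbance read at 490 nm. IC50 was taken from the viability curves.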

HCC4017 [3] = assay: Cytotoxicity against human HCC4017 cells assessed as reduction in cell viability at 1 uM after 24 hrs by MTS assay; format: functional, cell-based; outline: as §1
[4] = Cytotoxicity against human HBEC3-KT cells assessed as reduction in cell viability at 1 uM after 24 hrs by MTS assay; format: cell-based; outline: as §1
[5] = Cytotoxicity against human HBEC3-KT cells assessed as reduction in cell viability at 20 uM after 24 hrs by MTS assay; format: cell-based; outline: as §1
HCC4017 [6] = assay: Cytotoxicity against human HCC4017 cells assessed as reduction in cell viability up to 100 uM after 24 hrs by calcein-AM dye based fluorescence assay; format: functional; conditions: in the assay text read “up to 50 uM” for “up to 100 uM”
Outline: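 HCC4017 cells were seeded at 10 000 cells/well in triplicate, adhered overnight, and treated with a graded series of compounds for 24 h. Medium was replaced with PBS containing calcein AM (1 mM as printed) for 15 min at room temperature. Fluorescence emission was read at 520 nm.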

HCC4017 [7] = assay: Cytotoxicity against human HCC4017 cells assessed as reduction in cell viability up to 100 uM after 24 hrs by MTS assay; format: functional, cell-based; conditions: in the assay text read “up to 50 uM” for “up to 100 uM”; outline: as §2

Row | Compound | Activity (HCC4017 [1]) | IC50 (HCC4017 [2]) [µM] | Activity (HCC4017 [3]) | Activity [4] | Activity [5] | Activity (HCC4017 [6]) | Activity (HCC4017 [7])
1 | COc1ccc(CN(CC(=O)NC(C(=O)NC(CCCCN)C(=O)NC(CCCCN)C(=O)NC(CCSC)C(=O)NCCCCC(NC(=O)C(CCSC)NC(=O)C(CCCCN)NC(=O)C(CCCCN)NC(=O)C(NC(=O)CN(Cc2ccc(OC)cc2)C(=O)CN(C(=O)CN(Cc2ccc3c(c2)OCO3)C(=O)CNC(C)c2ccccc2)C(C)c2ccccc2)C(C)O)C(N)=O)C(C)O)C(=O)CN(C(=O)CN(Cc2ccc3c(c2)OCO3)C(=O)CNC(C)c2ccccc2)C(C)c2ccccc2)cc1 (configuration not stated) (I: H-[X3][Gly(N-piperonyl)][X3][N(4-MeOBn)Gly]TKKMK-NH2 / II: H-[X3][Gly(N-piperonyl)][X3][N(4-MeOBn)Gly]TKKM; amide I:9-II:C; configuration not given here) | Active | 14 | – | – | – | – | –
2 | COc1ccc(CN(CC(=O)N(CC(=O)N[C@@H](CCCCN)C(=O)N[C@H](CCCCN)C(=O)N[C@@H](CCSC)C(=O)NCCCC[C@H](NC(=O)[C@H](CCSC)NC(=O)[C@@H](CCCCN)NC(=O)[C@H](CCCCN)NC(=O)CN(C(=O)CN(Cc2ccc(OC)cc2)C(=O)CN(C(=O)CN(Cc2ccc3c(c2)OCO3)C(=O)CN[C@H](C)c2ccccc2)[C@H](C)c2ccccc2)c2ccc3c(c2)OCCO3)C(N)=O)c2ccc3c(c2)OCCO3)C(=O)CN(C(=O)CN(Cc2ccc3c(c2)OCO3)C(=O)CN[C@H](C)c2ccccc2)[C@H](C)c2ccccc2)cc1 (I: H-[Nrpe][Gly(N-piperonyl)][Nrpe][N(4-MeOBn)Gly][X5]K[dK]MK-NH2 / II: H-[Nrpe][Gly(N-piperonyl)][Nrpe][N(4-MeOBn)Gly][X5]K[dK]M; amide I:9-II:C) | Active | – | inactive | Non-Toxic | Non-Toxic | – | –
3 | COc1ccc(CN(CC(=O)N(CCCCN)CC(=O)NC(CCCCN)C(=O)NC(CCCCN)C(=O)NCCCCC(NC(=O)C(CCCCN)NC(=O)C(CCCCN)NC(=O)CN(CCCCN)C(=O)CN(Cc2ccc(OC)cc2)C(=O)CN(C(=O)CN(Cc2ccc3c(c2)OCO3)C(=O)CNC(C)c2ccccc2)C(C)c2ccccc2)C(N)=O)C(=O)CN(C(=O)CN(Cc2ccc3c(c2)OCO3)C(=O)CNC(C)c2ccccc2)C(C)c2ccccc2)cc1 (configuration not stated) (I: H-[X3][Gly(N-piperonyl)][X3][N(4-MeOBn)Gly][Nlys]KKK-NH2 / II: H-[X3][Gly(N-piperonyl)][X3][N(4-MeOBn)Gly][Nlys]KK; amide I:8-II:C; configuration not given here) | Active | – | – | – | – | Active | –
4 | COc1ccc(CN(CC(=O)N(CCCOC(C)C)CC(=O)NC(CCCCN)C(=O)NC(CCCCN)C(=O)NC(CCSC)C(=O)NCCCCC(NC(=O)C(CCSC)NC(=O)C(CCCCN)NC(=O)C(CCCCN)NC(=O)CN(CCCOC(C)C)C(=O)CN(Cc2ccc(OC)cc2)C(=O)CN(C(=O)CN(Cc2ccc3c(c2)OCO3)C(=O)CNC(C)c2ccccc2)C(C)c2ccccc2)C(N)=O)C(=O)CN(C(=O)CN(Cc2ccc3c(c2)OCO3)C(=O)CNC(C)c2ccccc2)C(C)c2ccccc2)cc1 (configuration not stated) (I: H-[X3][Gly(N-piperonyl)][X3][N(4-MeOBn)Gly][N((CH2)3OiPr)Gly]KKMK-NH2 / II: H-[X3][Gly(N-piperonyl)][X3][N(4-MeOBn)Gly][N((CH2)3OiPr)Gly]KKM; amide I:9-II:C; configuration not given here) | Active | 7 to 10 | inactive | Non-Toxic | Non-Toxic | Active | –
5 | COc1ccc(CN(CC(=O)N(CC(=O)NC(CCCCN)C(=O)NC(CCCCN)C(=O)NC(CCSC)C(=O)NCCCCC(NC(=O)C(CCSC)NC(=O)C(CCCCN)NC(=O)C(CCCCN)NC(=O)CN(CC(C)c2ccccc2)C(=O)CN(Cc2ccc(OC)cc2)C(=O)CN(C(=O)CN(Cc2ccc3c(c2)OCO3)C(=O)CNC(C)c2ccccc2)C(C)c2ccccc2)C(N)=O)CC(C)c2ccccc2)C(=O)CN(C(=O)CN(Cc2ccc3c(c2)OCO3)C(=O)CNC(C)c2ccccc2)C(C)c2ccccc2)cc1 (configuration not stated) (I: H-[X3][Gly(N-piperonyl)][X3][N(4-MeOBn)Gly][X2]KKMK-NH2 / II: H-[X3][Gly(N-piperonyl)][X3][N(4-MeOBn)Gly][X2]KKM; amide I:9-II:C; configuration not given here) | Active | 7 to 10 | inactive | Non-Toxic | Non-Toxic | Active | –
6 | COc1ccc(CN(CC(=O)NC(CCC(=O)O)C(=O)NC(CCCCN)C(=O)NC(CCCCN)C(=O)NC(CCSC)C(=O)NCCCCC(NC(=O)C(CCSC)NC(=O)C(CCCCN)NC(=O)C(CCCCN)NC(=O)C(CCC(=O)O)NC(=O)CN(Cc2ccc(OC)cc2)C(=O)CN(C(=O)CN(Cc2ccc3c(c2)OCO3)C(=O)CNC(C)c2ccccc2)C(C)c2ccccc2)C(N)=O)C(=O)CN(C(=O)CN(Cc2ccc3c(c2)OCO3)C(=O)CNC(C)c2ccccc2)C(C)c2ccccc2)cc1 (configuration not stated) (I: H-[X3][Gly(N-piperonyl)][X3][N(4-MeOBn)Gly]EKKMK-NH2 / II: H-[X3][Gly(N-piperonyl)][X3][N(4-MeOBn)Gly]EKKM; amide I:9-II:C; configuration not given here) | inactive | – | – | – | – | – | inactive
7 | COc1ccc(CN(CC(=O)N(CC(=O)NC(CCCCN)C(=O)NC(CCCCN)C(=O)NC(CCSC)C(=O)NCCCCC(NC(=O)C(CCSC)NC(=O)C(CCCCN)NC(=O)C(CCCCN)NC(=O)CN(Cc2cccc(OC)c2)C(=O)CN(Cc2ccc(OC)cc2)C(=O)CN(C(=O)CN(Cc2ccc3c(c2)OCO3)C(=O)CNC(C)c2ccccc2)C(C)c2ccccc2)C(N)=O)Cc2cccc(OC)c2)C(=O)CN(C(=O)CN(Cc2ccc3c(c2)OCO3)C(=O)CNC(C)c2ccccc2)C(C)c2ccccc2)cc1 (configuration not stated) (I: H-[X3][Gly(N-piperonyl)][X3][N(4-MeOBn)Gly][X1]KKMK-NH2 / II: H-[X3][Gly(N-piperonyl)][X3][N(4-MeOBn)Gly][X1]KKM; amide I:9-II:C; configuration not given here) | Active | 7 to 10 | inactive | Non-Toxic | Non-Toxic | Active | –
8 | C=CCNCC(=O)N(CCOC)CC(=O)N(CC=C)CC(=O)N(CCOC)CC(=O)N(CC=C)CC(=O)NCC(=O)NC(CCCCN)C(=O)NC(CCSC)C(=O)NCCCCC(NC(=O)C(CCSC)NC(=O)C(CCCCN)NC(=O)CNC(=O)CN(CC=C)C(=O)CN(CCOC)C(=O)CN(CC=C)C(=O)CN(CCOC)C(=O)CNCC=C)C(N)=O (configuration not stated) (I: H-[NAllylGly][Nme][NAllylGly][Nme][NAllylGly]GKMK-NH2 / II: H-[NAllylGly][Nme][NAllylGly][Nme][NAllylGly]GKM; amide I:9-II:C; configuration not given here) | – | – | inactive | Non-Toxic | Non-Toxic | inactive | –
9 | COc1ccc(CN(CC(=O)NC(Cc2ccccc2)C(=O)NC(CCCCN)C(=O)NC(CCCCN)C(=O)NC(CCSC)C(=O)NCCCCC(NC(=O)C(CCSC)NC(=O)C(CCCCN)NC(=O)C(CCCCN)NC(=O)C(Cc2ccccc2)NC(=O)CN(Cc2ccc(OC)cc2)C(=O)CN(C(=O)CN(Cc2ccc3c(c2)OCO3)C(=O)CNC(C)c2ccccc2)C(C)c2ccccc2)C(N)=O)C(=O)CN(C(=O)CN(Cc2ccc3c(c2)OCO3)C(=O)CNC(C)c2ccccc2)C(C)c2ccccc2)cc1 (configuration not stated) (I: H-[X3][Gly(N-piperonyl)][X3][N(4-MeOBn)Gly]FKKMK-NH2 / II: H-[X3][Gly(N-piperonyl)][X3][N(4-MeOBn)Gly]FKKM; amide I:9-II:C; configuration not given here) | Active | 7 to 10 | inactive | Non-Toxic | Non-Toxic | – | –
10 | COc1ccc(CN(CC(=O)N(CCCCN)CC(=O)N[C@@H](CCCCN)C(=O)N[C@H](CCCCN)C(=O)N[C@@H](CCSC)C(=O)NCCCC[C@H](NC(=O)[C@H](CCSC)NC(=O)[C@@H](CCCCN)NC(=O)[C@H](CCCCN)NC(=O)CN(CCCCN)C(=O)CN(Cc2ccc(OC)cc2)C(=O)CN(C(=O)CN(Cc2ccc3c(c2)OCO3)C(=O)CN[C@H](C)c2ccccc2)[C@H](C)c2ccccc2)C(N)=O)C(=O)CN(C(=O)CN(Cc2ccc3c(c2)OCO3)C(=O)CN[C@H](C)c2ccccc2)[C@H](C)c2ccccc2)cc1 (I: H-[Nrpe][Gly(N-piperonyl)][Nrpe][N(4-MeOBn)Gly][Nlys]K[dK]MK-NH2 / II: H-[Nrpe][Gly(N-piperonyl)][Nrpe][N(4-MeOBn)Gly][Nlys]K[dK]M; amide I:9-II:C) | Active | – | inactive | Non-Toxic | Non-Toxic | Active | –
